Compound activity from PubChem BioAssay.
Compounds with a hit are over-represented: about 4.3% of the library has one in this group of screens.
OX1R antag-1: OX1R (human) antagonism. OX1R-expressing cells, FRET antagonist read-out. O43613. AID 485270. 330,000 tested, 1.8% active. inhibition, % at 6.6 µM; in the data active = inhibition mostly above about 38%, no sharp cut-off; inactive = mostly below about 40%;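 also: 0% = agonist challenge alone and 100% = reference antagonist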
TAAR1 ag: agonists of human TAAR1 | Q96RJ0 | CHO RD-HGA16 TAAR1, Fluo-8 calcium fluorescence; vehicle wells 0%, saturating PEA agonist 100% | activation, % at 3 µM | 360,000 tested, 0.99% active;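 active = activation above the mean activation of all test compounds in the run plus 3 SD, cut at about 38% in these data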
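Test system: RD-HGA16 (CHO) cells co-expressing Gα16 and hTAAR1; dosing: one-point dosing at 3 µM (nominal); timing: 17-24 h seeding, 75 min 37 °C dye, 30 min RT; signal: kinetic Fluo-8 calcium fluorescence; read-out basis: % activation relative to PEA EC100 response; controls: DMSO and PEA EC100; replicates: n 1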
OX1R antag-2: human HCRTR1 antagonism. 330,000 tested, 0.43% active. CHO/OX1R cells, Fluo-8 calcium fluorescence, orexin A. inhibition, % at 5 µM. AID 434989. O43613;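 active = inhibition above its plate's threshold, mean inhibition of all tested compounds on the plate plus 3 SD, cut at about 37% in these data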;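 also: 0% = orexin A challenge wells and 100% = SB-334867-A antagonist wells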
CHO parental Ca: counter-screen for OX1R antagonists: effect in parental CHO cells; parental CHO-K1, ATP-induced calcium, Fluo-8 fluorescence; inhibition, % at 5.6 µM; 330,000 tested, 0.63% active;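 active = inhibition above that plate's mean sample inhibition plus 3 SD, cut at about 26% in these data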;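 also: 0% = ATP-challenged DMSO wells and 100% = DMSO wells without ATP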
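material = parental CHO cells | also added = ATP as calcium-mobilizing challenge | dosing = single point at 5.6 µM | detection = intracellular calcium via Fluo-8 no-wash fluorescent dye | read-out = % inhibition | benchmarks = low control ATP plus DMSO, high control DMSO only | repeats = one well per compound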
TAAR1 antagonist: antagonists of human TAAR1 | Q96RJ0 | CHO RD-HGA16 TAAR1, Fluo-8 calcium fluorescence, antagonist | inhibition, % at 3 µM | 360,000 tested, 1.5% active | AID 624466;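 active = inhibition above a per-plate cutoff, the mean inhibition of test compounds on that plate plus 3 SD, cut at about 49% in these data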;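 also: 0% = DMSO plus EC80 beta-PEA response and 100% = DMSO alone without agonist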
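System: RD-HGA16 CHO cells with stable hTAAR1 and Gα16 | Probe or stimulus: EC80 β-phenethylamine stimulus | Dosing: 3 µM, single point | Times: Dye loading 75 min at 37 °C, then 30 min room temperature | Measured by: Fluo-8 calcium-sensitive fluorescence | Read-out basis: % inhibition of agonist calcium response | Replicates: n of 1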
GalR3 antag: human GalR3 antagonism; HEK293 GalR3-CNG cAMP membrane potential fluorescence; galR3 body fused to GalR1 C-terminus; inhibition, % at 3 µM; AID 651719; 360,000 tested, 0.44% active;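 active = inhibition above the screen-wide average plus 3 SD, cut at about 13% in these data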;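 also: forskolin and galanin both at EC90 stimulate the cells; cAMP rise reported by CNG channel membrane potential dye signal; 0% = forskolin plus galanin with DMSO and 100% = forskolin alone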
Target sequence (O60755 1-299 limits assumed): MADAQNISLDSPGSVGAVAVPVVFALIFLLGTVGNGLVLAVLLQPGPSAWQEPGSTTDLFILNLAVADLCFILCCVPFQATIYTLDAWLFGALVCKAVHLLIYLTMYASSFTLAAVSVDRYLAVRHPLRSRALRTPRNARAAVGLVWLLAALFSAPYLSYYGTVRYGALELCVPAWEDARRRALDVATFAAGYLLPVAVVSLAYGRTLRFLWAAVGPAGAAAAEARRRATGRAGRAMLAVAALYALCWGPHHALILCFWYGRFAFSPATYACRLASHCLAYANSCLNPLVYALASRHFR
An asterisk follows results filed as active; . = no result given.

SMILES	OX1R antag-1	TAAR1 ag	OX1R antag-2	CHO parental Ca	TAAR1 antagonist	GalR3 antag
COc1cc(OC)c(N(C)S(=O)(=O)c2cccc(C(=O)OCC(=O)N(C)Cc3ccccc3)c2)cc1Cl	.	3	.	.	40	-4
O=C(NCc1cccnc1)c1ccc([N+](=O)[O-])o1	37	1	1	-1	9	-3
CCOc1cc(CNCCSc2nnnn2C)cc(Br)c1OCc1ccccc1	11	17	51*	66*	13	-3
CCN(CC)c1ccc(S(=O)(=O)N2CCOCC2)cc1NC(=O)COC(=O)c1ccco1	14	10	-21	-15	3	-5
CC(C)(C)C(=O)NC(=S)NNC(=O)c1ccc(-c2ccccc2)cc1	-5	.	103*	100*	.	.
CCC(CC)C(=O)Nc1cccc(C(=O)Nc2ccc(S(=O)(=O)Nc3ccc(C)cc3)cc2)c1	54*	10	55*	10	7	-6
Cc1cc(C)n2nc(SCC(=O)N(CCC#N)c3ccccc3F)nc2n1	1	0	-11	-8	11	-1
COc1ccccc1CNC(=O)CSc1ccc(-c2cccs2)nn1	59*	1	-9	-20	-28	-3
CC1CCN(C(=O)CSc2nnc(-c3cccnc3)o2)CC1	12	0	-15	2	6	-2
COc1ccc(C2=NOC(C(=O)Nc3ccc4c(c3)OCCO4)C2)c(OC)c1 (stereo not drawn)	1	1	-18	-15	2	-11
O=C(Nc1cccc(-c2csc(Nc3ccc(Cl)cc3)n2)c1)c1ccccc1	18	4	-28	-2	41	-7
CCN1CCN(CCCNC(=O)c2ccc(/C=C3/Sc4ccccc4N(Cc4ccccc4F)C3=O)cc2)CC1	15	15	-23	-16	44	-5
CCOC(=O)CSc1nc(N2CCOCC2)c2c(c1C#N)CC(C)(C)N(C)C2	46*	9	-31	-27	3	-5
CCS(=O)c1ccccc1C(=O)OCC(=O)Nc1ccc2ccccc2c1 (stereo not drawn)	9	8	-11	39*	30	-6
COC(=O)c1cc2c(c3c4cc(C)ccc4n(S(=O)(=O)c4ccc(OC)cc4)c13)C(=O)N(Cc1ccc(C(F)(F)F)cc1)C2	.	0	.	.	-20	-3
Cc1cccc(-c2cc3nc(C)cc(C)n3n2)c1	65*	2	21	-6	12	1
C=Cc1ccc(Cn2nc(-c3ccc(C)cc3)ccc2=O)cc1	23	1	-4	44*	-10	-9
CC(=O)O[C@H]1[C@@H](O)[C@H](O)[C@H](Oc2c(O)c(C)c3c4c2[C@@H](C)CC[C@@H]4[C@@H](C)C[C@H]3C=C(C)C)O[C@H]1C	1	9	-26	-8	-10	-3
O=C(Cc1ccc([N+](=O)[O-])cc1)Nc1nccs1	12	8	-13	1	-7	-3
CCOCCCNC(=O)CCC(=O)NNc1nc2ccccc2c2nc(-c3ccccc3)nn12	53*	5	26	-16	3	4
CSC1=C(C#N)C(c2ccccc2Cl)C(C(=O)c2cccs2)C(O)(C(F)(F)F)N1 (stereo not drawn)	62*	8	21	3	51*	-11
CC(=O)Nc1ccc(CNc2nc(NCc3cccs3)nc3ccsc23)cc1	.	36	.	.	49*	-4
CCNc1nc(NCC)nc(N/N=C/c2ccc([N+](=O)[O-])o2)n1	54*	4	16	-6	23	-6
CSc1cccc(NC(=O)C(=O)NCc2ccccc2)c1	11	27	-9	28*	24	-5
CN(C)c1ccc(C(=O)Nc2nc3c(s2)CCCC3)cc1	52*	0	-11	-1	-4	5
O=C(NC1CC1)C1CCN(S(=O)(=O)c2cc([N+](=O)[O-])ccc2Cl)CC1	16	7	-12	-12	6	-7
C[C@@H]1NC(=O)[C@H](CCC(N)=O)NC(=O)c2cc([N+](=O)[O-])cc(I)c2NCCC[C@@H](C(N)=O)NC1=O	61*	12	0	2	2	-5
